Measured values taken from ChEMBL document CHEMBL1208687, “Synthesis, antibacterial activity evaluation and QSAR studies of novel dispiropyrrolidines” (2010).
≈ marks a conversion by molar mass, not a printed value.

Columns and labels:
Type in all cases: functional
Staphylococcus aureus = assay: Antimicrobial activity against Staphylococcus aureus NCIM 5021 after 18 hrs by broth microdilution assay; details: NCIM 5021, 18 h
Method in brief: (§1)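 MIC by broth microdilution in Mueller Hinton broth, final inoculum 5 × 10⁵ CFU/ml. Compounds dissolved in absolute ethanol (10 mg per 1 ml stock), then serially diluted into successive wells. Incubated with organism at 37 °C for 18 h with growth and sterility controls, ethanol blank, and uninoculated dilutions checked for precipitation. Then 0.01% resazurin added, read after 2 h further incubation.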

Pseudomonas aeruginosa = assay: Antimicrobial activity against Pseudomonas aeruginosa NCIM 5029 after 18 hrs by broth microdilution assay; details: NCIM 5029, 18 h; method in brief: as §1
Bacillus subtilis = assay: Antimicrobial activity against Bacillus subtilis NCIM 2718 after 18 hrs by broth microdilution assay; details: NCIM 2718, 18 h; method in brief: as §1

Row | Structure (SMILES) | MIC (Staphylococcus aureus) | MIC (Pseudomonas aeruginosa) | MIC (Bacillus subtilis)
1 | CN1C(=O)C[C@@]2(C1=O)[C@@H](c1ccccc1O)CN(C)[C@@]21C(=O)Nc2ccccc21 | 639 µM (≈ 250 µg/mL) | 80 µM (≈ 31.3 µg/mL) | 639 µM (≈ 250 µg/mL)
2 | CN1C(=O)C[C@@]2(C1=O)[C@@H](c1ccccc1O)CN(C)[C@@]21C(=O)N(C)c2ccccc21 | 617 µM (≈ 250 µg/mL) | 77 µM (≈ 31.2 µg/mL) | 617 µM (≈ 250 µg/mL)
3 | COc1ccc([C@H]2CN(C)[C@@]3(C(=O)Nc4ccccc43)[C@@]23CC(=O)N(C)C3=O)cc1 | 617 µM (≈ 250 µg/mL) | 154 µM (≈ 62.4 µg/mL) | 617 µM (≈ 250 µg/mL)
4 | COc1ccc([C@H]2CN(C)[C@@]3(C(=O)N(C)c4ccccc43)[C@@]23CC(=O)N(C)C3=O)cc1 | 298 µM (≈ 125 µg/mL) | 298 µM (≈ 125 µg/mL) | 596 µM (≈ 250 µg/mL)
5 | C#CCN1C(=O)[C@]2(c3ccccc31)N(C)C[C@H](c1ccccc1O)[C@]21CC(=O)N(C)C1=O | 291 µM (≈ 125 µg/mL) | 146 µM (≈ 62.7 µg/mL) | 291 µM (≈ 125 µg/mL)
6 | COc1ccc([C@H]2CN(C)[C@@]3(C(=O)N(Cc4ccccc4)c4ccccc43)[C@@]23CC(=O)N(C)C3=O)cc1 | 252 µM (≈ 125 µg/mL) | 252 µM (≈ 125 µg/mL) | 504 µM (≈ 250 µg/mL)
7 | CN1C(=O)C[C@@]2(C1=O)[C@@H](c1ccc(Cl)cc1)CN(C)[C@@]21C(=O)Nc2ccccc21 | 305 µM (≈ 125 µg/mL) | 152 µM (≈ 62.3 µg/mL) | 610 µM (≈ 250 µg/mL)
8 | CN1C(=O)C[C@@]2(C1=O)[C@@H](c1ccc(Cl)cc1)CN(C)[C@@]21C(=O)N(C)c2ccccc21 | 295 µM (≈ 125 µg/mL) | 147 µM (≈ 62.3 µg/mL) | 590 µM (≈ 250 µg/mL)
9 | Cc1ccc([C@H]2CN(C)[C@@]3(C(=O)Nc4ccccc43)[C@@]23CC(=O)N(C)C3=O)cc1 | 321 µM (≈ 125 µg/mL) | 321 µM (≈ 125 µg/mL) | 642 µM (≈ 250 µg/mL)
10 | CC1(C)S[C@@H]2[C@H](NC(=O)[C@H](N)c3ccccc3)C(=O)N2[C@H]1C(=O)O [AMPICILLIN] | 84 µM (≈ 29.4 µg/mL) | 168 µM (≈ 58.7 µg/mL) | 168 µM (≈ 58.7 µg/mL)
11 | CN(C)[C@@H]1C(O)=C(C(N)=O)C(=O)[C@@]2(O)C(O)=C3C(=O)c4c(O)cccc4[C@@](C)(O)[C@H]3C[C@@H]12 [TETRACYCLINE] | 2 µM (≈ 0.889 µg/mL) | 4 µM (≈ 1.78 µg/mL) | 1 µM (≈ 0.444 µg/mL)
